Measured values taken from ChEMBL document CHEMBL1130158, “Alkyl-substituted amino acid amides and analogous di- and triamines: new non-peptide G protein activators” (J Med Chem, 1997).
Blank lines part the entries; values can stand above or below the molecule they belong to.

Key:
HL-60 [1] = assay: Efficacy expressed as maximal stimulation of GTP hydrolysis in HL-60 membranes at a concentration 2 uM; assay type: functional, Homo sapiens
Outline: (§1)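 HL-60 cells grown in suspension, differentiated toward neutrophil-like cells with dibutyryl-cAMP (0.2 mM) for 48 h; membranes prepared and steady-state GTP hydrolysis measured with [γ-32P]GTP over increasing compound concentrations. Triplicate determinations, at least three independent experiments. Efficacy = maximal stimulation above basal activity, at the concentration giving maximal stimulation; pEC50 = -log half-maximal concentration, means ± SD.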

HL-60 [2] = assay: -log of the half-maximal concentration for stimulation of GTPase in HL-60 membrane (sensitive to PTX); assay type: functional; conditions: Homo sapiens
Outline: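 Differentiated HL-60 cells (dibutyryl-cAMP 0.2 mM, 48 h) incubated overnight with pertussis toxin (200 ng/mL) or left untreated; membranes prepared and steady-state [γ-32P]GTP hydrolysis measured across increasing concentrations. PTX sensitivity judged by comparing treated with control membranes. Triplicates; pEC50 = -log half-maximal concentration, mean ± SD.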

HL-60 [3] = assay: Efficacy expressed as maximal stimulation of GTP hydrolysis in HL-60 membranes at a concentration 5 uM; assay type: functional, Homo sapiens; outline: as §1
HL-60 [4] = assay: -log of the half-maximal concentration for stimulation of GTPase in HL-60 membrane; assay type: functional; conditions: Homo sapiens; outline: as §1
[5] = biological target: Histamine H1 receptor (Cavia porcellus) (UniProt P31389); assay: Histamine activity against Histamine H1 receptor of guinea pig ileum; assay type: tissue-based
Sequence of Histamine H1 receptor (Cavia porcellus) (P31389 whole entry): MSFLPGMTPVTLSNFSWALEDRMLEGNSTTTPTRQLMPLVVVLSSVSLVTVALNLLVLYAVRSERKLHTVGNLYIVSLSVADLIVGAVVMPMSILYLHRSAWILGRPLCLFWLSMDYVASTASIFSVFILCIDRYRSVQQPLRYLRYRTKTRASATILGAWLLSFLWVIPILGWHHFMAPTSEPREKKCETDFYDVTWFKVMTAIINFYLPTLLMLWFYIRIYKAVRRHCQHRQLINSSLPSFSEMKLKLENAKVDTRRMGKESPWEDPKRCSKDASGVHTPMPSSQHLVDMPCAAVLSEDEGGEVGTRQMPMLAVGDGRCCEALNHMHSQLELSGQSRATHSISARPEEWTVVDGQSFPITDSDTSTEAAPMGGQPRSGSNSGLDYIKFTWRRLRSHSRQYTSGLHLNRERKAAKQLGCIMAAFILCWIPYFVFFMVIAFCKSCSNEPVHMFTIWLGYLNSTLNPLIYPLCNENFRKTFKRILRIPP

[6] = biological target: Histamine H3 receptor (Cavia porcellus) (UniProt Q9JI35); assay: Histamine activity against Histamine H3 receptor of guinea pig ileum; assay type: tissue-based
Sequence of Histamine H3 receptor (Cavia porcellus) (Q9JI35 whole entry): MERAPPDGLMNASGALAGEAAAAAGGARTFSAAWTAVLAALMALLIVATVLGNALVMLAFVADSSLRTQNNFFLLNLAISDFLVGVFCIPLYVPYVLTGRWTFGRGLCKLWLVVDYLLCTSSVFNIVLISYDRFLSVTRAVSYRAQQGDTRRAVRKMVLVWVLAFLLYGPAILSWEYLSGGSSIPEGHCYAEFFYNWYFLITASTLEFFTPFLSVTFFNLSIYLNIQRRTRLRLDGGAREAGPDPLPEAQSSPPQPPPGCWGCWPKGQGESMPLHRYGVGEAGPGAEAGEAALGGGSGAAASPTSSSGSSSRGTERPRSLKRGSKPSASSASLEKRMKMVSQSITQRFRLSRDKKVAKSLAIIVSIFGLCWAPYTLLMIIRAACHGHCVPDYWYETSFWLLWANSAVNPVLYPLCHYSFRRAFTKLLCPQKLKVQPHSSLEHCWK

[7] = biological target: Muscarinic acetylcholine receptor M3 (Cavia porcellus) (UniProt Q8VH26); assay: Affinity towards Muscarinic acetylcholine receptor M3 in guinea pig ileum; assay type: tissue-based
Sequence of Muscarinic acetylcholine receptor M3 (Cavia porcellus) (Q8VH26 1-587): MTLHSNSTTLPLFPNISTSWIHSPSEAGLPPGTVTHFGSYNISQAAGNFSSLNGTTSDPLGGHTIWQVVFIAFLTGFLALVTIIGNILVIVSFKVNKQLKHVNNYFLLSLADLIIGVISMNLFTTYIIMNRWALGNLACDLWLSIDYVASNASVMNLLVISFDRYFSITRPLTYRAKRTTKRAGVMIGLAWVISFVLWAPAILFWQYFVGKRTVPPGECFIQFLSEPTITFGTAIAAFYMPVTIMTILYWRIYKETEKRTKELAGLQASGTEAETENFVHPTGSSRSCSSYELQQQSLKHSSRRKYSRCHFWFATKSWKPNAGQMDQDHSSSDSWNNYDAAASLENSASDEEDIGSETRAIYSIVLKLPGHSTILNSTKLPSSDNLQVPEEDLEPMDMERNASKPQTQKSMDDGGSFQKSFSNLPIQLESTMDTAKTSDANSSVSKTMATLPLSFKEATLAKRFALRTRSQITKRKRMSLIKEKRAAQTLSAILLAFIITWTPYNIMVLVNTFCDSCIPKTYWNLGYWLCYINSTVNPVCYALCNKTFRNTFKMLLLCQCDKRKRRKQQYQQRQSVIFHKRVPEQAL

[8] = biological target: Histamine H2 receptor (Cavia porcellus) (UniProt P47747); assay: Histamine activity against Histamine H2 receptor of guinea pig atrium; assay type: tissue-based; conditions: Cardiac atrium
Sequence of Histamine H2 receptor (Cavia porcellus) (P47747 whole entry): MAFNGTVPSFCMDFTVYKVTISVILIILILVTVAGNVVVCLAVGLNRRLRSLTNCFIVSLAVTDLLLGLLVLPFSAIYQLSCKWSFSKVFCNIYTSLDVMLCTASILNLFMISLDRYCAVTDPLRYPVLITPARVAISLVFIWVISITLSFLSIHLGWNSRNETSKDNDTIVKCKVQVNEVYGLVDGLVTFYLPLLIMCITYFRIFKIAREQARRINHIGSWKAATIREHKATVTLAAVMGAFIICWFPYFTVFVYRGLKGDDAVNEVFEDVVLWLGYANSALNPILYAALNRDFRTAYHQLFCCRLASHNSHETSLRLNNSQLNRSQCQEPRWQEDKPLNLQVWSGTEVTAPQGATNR

HL-60 [9] = assay: Efficacy expressed as maximal stimulation of GTP hydrolysis in HL-60 membranes at a concentration 10 uM; assay type: functional, Homo sapiens; outline: as §1
[10] = biological target: Histamine H1 receptor (Cavia porcellus) (UniProt P31389); assay: Histamine activity against H1 receptor of guinea pig ileum; assay type: tissue-based
HL-60 [11] = assay: Efficacy expressed as maximal stimulation of GTP hydrolysis in HL-60 membranes at a concentration 7.5 uM; assay type: functional, Homo sapiens; outline: as §1
HL-60 [12] = assay: Efficacy expressed as maximal stimulation of GTP hydrolysis in HL-60 membranes at a concentration 0.75 uM; assay type: functional, Homo sapiens; outline: as §1
HL-60 [13] = assay: Efficacy expressed as maximal stimulation of GTP hydrolysis in HL-60 membranes at a concentration 3 uM; assay type: functional, Homo sapiens; outline: as §1
HL-60 [14] = assay: Efficacy expressed as maximal stimulation of GTP hydrolysis in HL-60 membranes at a concentration 30 uM; assay type: functional, Homo sapiens; outline: as §1
HL-60 [15] = assay: Efficacy expressed as maximal stimulation of GTP hydrolysis in HL-60 membranes at a concentration 20 uM; assay type: functional, Homo sapiens; outline: as §1
HL-60 [16] = assay: Efficacy expressed as maximal stimulation of GTP hydrolysis in HL-60 membranes at a concentration 300 uM; assay type: functional, Homo sapiens
Outline: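 Steady-state GTP hydrolysis of the membranes was measured over increasing compound concentrations in triplicate, across at least three independent experiments. Efficacy is the maximal stimulation above basal activity, with the concentration giving that maximum reported.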

SMILES: CCCCCCCCCCCCNC(=O)[C@@H](N)CCCN=C(N)N
Efficacy (HL-60 [11]): 92% | EC50 (HL-60 [4]): 794 nM

SMILES: CCCCCCCCCCCCCCNC(=O)[C@@H](N)CCCCN
Efficacy (HL-60 [13]): 100% | EC50 (HL-60 [2]): 501 nM

SMILES: CCCCCCCCCCCCNC(=O)CNC(=O)CN
Efficacy (HL-60 [14]): 120% | EC50 (HL-60 [4]): 5010 nM

SMILES: CCCCCCCCCCCCCCCCNC(=O)[C@@H](N)CCCCN [LYCETAMINE]
Efficacy (HL-60 [1]): 90% | EC50 (HL-60 [2]): 501 nM

SMILES: CCCCCCCCCCCCNC(=O)[C@@H](N)CCC(N)=O
Efficacy (HL-60 [14]): 110% | EC50 (HL-60 [4]): 7940 nM

SMILES: CCCCCCCCCCCCNC(=O)[C@@H](N)Cc1c[nH]cn1
Efficacy (HL-60 [15]): 125% | EC50 (HL-60 [4]): 3160 nM

SMILES: CCCCCCCCCCCCNC(=O)[C@@H](N)CCC/N=C(\N)N[N+](=O)[O-]
Efficacy (HL-60 [16]): 156%

SMILES: CCCCCCCCCCCCCCCCNCC(N)CCCCN (stereo unspecified)
Efficacy (HL-60 [12]): 84% | EC50 (HL-60 [2]): 251 nM

SMILES: CCCCCCCCCCCCNC(=O)[C@@H](N)CCCCN [N-DODECYL LYSINE AMIDE]
Efficacy (HL-60 [3]): 116% | EC50 (HL-60 [2]): 794 nM

SMILES: CC[C@H](C)[C@H](N)C(=O)N[C@@H](CC(N)=O)C(=O)N[C@@H](CC(C)C)C(=O)N[C@@H](CCCCN)C(=O)N[C@@H](C)C(=O)N[C@@H](CC(C)C)C(=O)N[C@@H](C)C(=O)N[C@@H](C)C(=O)N[C@@H](CC(C)C)C(=O)N[C@@H](C)C(=O)N[C@@H](CCCCN)C(=O)N[C@@H](CCCCN)C(=O)N[C@H](C(=O)N[C@@H](CC(C)C)C(N)=O)[C@@H](C)CC
Efficacy (HL-60 [9]): 100% | EC50 (HL-60 [2]): 3160 nM

Further lines, with some results ahead:

EC50 (HL-60 [2]): 501 nM
SMILES: CCCCCCCCCCCCNCC(N)CCCCN (stereo unspecified)
Efficacy (HL-60 [1]): 120%

EC50 (HL-60 [4]): 1000 nM | -Log K [5]: 5.4 | -Log K [6]: < 6 | -Log K [7]: 5.2 | -Log K [8]: 4.1
SMILES: CCCCCCCCCCCCNCC(N)CCCN (stereo unspecified)
Efficacy (HL-60 [3]): 126%

EC50 (HL-60 [4]): 2510 nM | -Log K [10]: 5.3
SMILES: CCCCCCCCCCCCNC(=O)C(N)CCCN (stereo unspecified)
Efficacy (HL-60 [9]): 117%

EC50 (HL-60 [2]): 251 nM
SMILES: CCCCCCCCCCCCCCNCC(N)CCCCN (stereo unspecified)
Efficacy (HL-60 [12]): 117%

EC50 (HL-60 [4]): 1000 nM
SMILES: CCCCCCCCCCCCNCCN
Efficacy (HL-60 [3]): 92%

EC50 (HL-60 [4]): 1000 nM
SMILES: CCCCCCCCCCCCNCCN=C(N)N
Efficacy (HL-60 [11]): 128%

EC50 (HL-60 [4]): 631 nM
SMILES: CCCCCCCCCCCCNCC(N)CCN (stereo unspecified)
Efficacy (HL-60 [13]): 128%

EC50 (HL-60 [4]): 1260 nM
SMILES: CCCCCCCCCCCCNC(=O)C(N)CCN (stereo unspecified)
Efficacy (HL-60 [9]): 105%

EC50 (HL-60 [4]): 3980 nM
SMILES: CCCCCCCCCCCCNC(=O)CN
Efficacy (HL-60 [15]): 100%

EC50 (HL-60 [4]): 2510 nM
SMILES: CCCCCCCCCCCCNC(=O)C(N)CN (stereo unspecified)
Efficacy (HL-60 [9]): 131%

EC50 (HL-60 [2]): 794 nM
SMILES: CCCCCCCCCCCCNC(=O)[C@H](N)CCCCN
Efficacy (HL-60 [3]): 108%
